# This is a sample that favours compounds with a hit; in the whole collection about 1.8% have one here.
# TDP2 absorb = human TDP2 enzyme inhibitors, primary screen, biochemical, epi absorbance, recombinant enzyme; T5PNP hydrolysis, p-nitrophenol absorbance 415 nm; AID 720702, 2013; inhibition, % at 12.8 µM; Tyrosyl-DNA phosphodiesterase 2 (Homo sapiens), O95551; actives 0.34% (n = 370,000);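 active = inhibition above the mean of all tested compounds plus 3 SD, set per campaign, cut at about 25% in these data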;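 note: 0% = DMSO with enzyme and 100% = buffer with substrate but no TDP2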
#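 System: recombinant human TDP2 / Amount: 120 nM TDP2 per well / Also added: 5 mM T5PNP chromogenic substrate / Doses: 12.8 µM single point, 1% DMSO / Incubation: 2 h at 37 °C / Detection: p-Nitrophenol epi absorbance / Evaluation: % inhibition relative to enzyme-containing and enzyme-free wells / Repeats: singlicate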
# CASP6 VEID inh = human caspase-6 inhibitors, primary screen, biochemical, VEID-R110 fluorescence, single point, set 2 | actives 0.53% (n = 350,000) | inhibition, % at 12.5 µM | P55212 | purified caspase-6, Z-VEID-R110 cleavage fluorescence;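 active = mean inhibition across replicates at least about 35%, with every replicate also reaching that limit, limit read from the data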;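 note: 0% = median of neutral control wells and 100% = no fluorescence left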
# MBD2 DNA inh = inhibitors of MBD2 binding to methylated DNA, primary screen, biochemical, TR-FRET, DNA-binding domain, human | MBD2 binding to methylated oligonucleotide | actives 0.31% (n = 370,000) | Methyl-CpG-binding domain protein 2 (Homo sapiens), Q9UBB5 | inhibition, % at 4.4 µM; in the data active = inhibition above about 13%
# UHRF1 binding = UHRF1 methylated DNA binding inhibitors, primary screen, counter-screen for MBD2 inhibitor project, biochemical, TR-FRET, human UHRF1, single concentration. E3 ubiquitin-protein ligase UHRF1 (Homo sapiens), Q96T88. UHRF1 binding to methylated oligo. inhibition, % at 4.4 µM. actives 0.75% (n = 370,000). AID 687016, 2013; in the data active = inhibition above about 21%;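 note: UHRF1 SRA domain binding a hemimethylated CpG hairpin DNA probe; 0% = median of test compound wells and 100% = reference inhibitor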
# LEDGF integ inh = blockers of LEDGF/p75-dependent integrase strand transfer – biochemical, TR-FRET, high throughput, primary screen; HIV-1 integrase (with human LEDGF/p75); TR-FRET IN-LEDGF/p75 DNA integration, Eu/Cy5; inhibition, % at 3.7 µM; actives 0.64% (n = 370,000); AID 743269, 2014;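 active = inhibition above the screen-wide mean plus 3 SD, cut at about 13% in these data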;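 note: signal is the Cy5 over europium emission ratio at 671 and 618 nm; 0% = plate median of compound wells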
# NSD2 inh = NSD2 histone methyltransferase inhibitors, primary screen, biochemical, AlphaScreen, single concentration, set 2. inhibition, % at 12.5 µM. actives 0.54% (n = 310,000). Histone-lysine N-methyltransferase NSD2 (Homo sapiens), O96028. NSD2 peptide methylation, 120 min; in the data active = inhibition above about 50%
# Numbers without * were called inactive; · = no result shown; ! = a repeat was not active.
SMILES,TDP2 absorb,CASP6 VEID inh,MBD2 DNA inh,UHRF1 binding,LEDGF integ inh,NSD2 inh
O=C(OCC(=O)N1CCN(S(=O)(=O)c2ccccc2)CC1)c1ccc([N+](=O)[O-])o1,6,1,-2,-5,1,0
O=C1CC(Nc2ccc(N3CCOCC3)cc2)C(=O)N1Cc1ccccc1 (stereo not drawn),15,·,-3,0,22*,6
Cc1cc(Nc2nc3ccccc3[nH]c2=O)n(-c2ccccc2)n1,-6,·,1,3,3,·
COc1ccccc1C(=O)COC(=O)c1cnc(C)cn1,2,2,-2,2,0,-3
O=C(NC1CCCCC1)C(c1ccnc2ccccc12)N1CCc2ccccc2C1 (stereo not drawn),11,76*,0,-5,3,·
CCOc1ccc(C2=Nn3c(nnc3-c3ccccc3OC)SC2)cc1,1,·,0,-2,-2,8
Oc1ccc2c(c1)C1CCCC1(N1CCOCC1)O2 (stereo not drawn),5,·,2,14,31*,22
COc1ccc(NC(=O)c2ccc(Cl)c(NC(=O)c3cccnc3)c2)cc1,·,·,·,·,·,0
O=C(COC(=O)c1ccc(S(=O)(=O)NCc2ccco2)cc1)Nc1ccc(Cl)cn1,4,46*,5,8,0,1
CCC(=O)Nc1ccc(N2CCOCC2)c(S(=O)(=O)Nc2ccc(Cl)cc2)c1,4,5,-2,45*,2,1
CCS(=O)(=O)N1CCCCN2[C@@H](CO)[C@@H](c3ccc(-c4ccccc4C)cc3)[C@@H]2C1,·,1,·,·,·,·
O=C(COC(=O)c1ccc([N+](=O)[O-])o1)NCc1ccc(F)cc1,17,52*,-3,-7,1,2
CCCCNC(=O)C1c2ccccc2OCC(=O)N1Cc1ccccc1 (stereo not drawn),-5,-4,1,2,3,·
CC(=O)Nc1ccc(NC(=O)COC(=O)c2ccc([N+](=O)[O-])o2)cc1,12,54*,0,-4,3,2
O=C(CSc1nc2ccsc2c(=O)n1CC1CCC(C(=O)O)CC1)c1ccc(F)cc1 (stereo not drawn),10,-4,-3,-1,5,1
O=C(C1CCCC1)N1[C@@H](CO)[C@@H](c2ccccc2)C12CN(CCC(F)(F)F)C2,·,0,·,·,·,·
OC[C@@H]1[C@@H](c2ccc(-c3ccc(F)cc3)cc2)[C@H]2CN(Cc3cccnc3)CCCCN12,·,1,·,·,·,·
O=C(CCCCC(=O)NCc1cccs1)NCc1cccs1,12,·,12,23*,3,-10
Cc1nc2ccc(C(=O)OCc3nnc(-c4ccc(Br)cc4)o3)cc2nc1C,13,2,2,-2,1,-1
CO[C@H]1CN(C)C(=O)c2ccc(NS(=O)(=O)c3cccc(Cl)c3)cc2OC[C@@H](C)NC[C@H]1C,·,41*,·,·,·,·
CC(=O)N(c1ccccc1)c1nc(/C=C/C(=O)Nc2c(C)cc(C)cc2C)cs1,-4,·,-2,99*,-2,-1
Cc1ccc(CN(Cc2cc3cc4c(cc3[nH]c2=O)OCCO4)Cc2nnnn2Cc2ccco2)cc1,-10,·,0,3,17*,1
NS(=O)(=O)c1ccc(NC(=O)CSc2nnc(NC3CC3)s2)cc1,16,36*,-1,11,3,14
CCN1CCN(Cc2ccc(NC(=O)c3ccc(C)c(NC(=O)N4CCNC4=O)c3)cc2C(F)(F)F)CC1,1,-1,11,23*!,1,·
CCOC(=O)C1C(c2cccc(F)c2)NC(=S)NC1(O)C(F)(F)F (stereo not drawn),1,·,1,29*,0,-1
O=C(COC(=O)c1ccc([N+](=O)[O-])s1)NC(=O)NCc1ccccc1,21,44*,-1,0,0,2
Cc1ccc(N=Cc2cc3c(cc2[N+](=O)[O-])OCO3)cc1[N+](=O)[O-],4,1,4,9,15*,-1
